Reference: ChEMBL document CHEMBL1828498, “Identification and characterization of a novel integrin-linked kinase inhibitor” (J Med Chem, 2011)
Active and inactive are the calls of the source. Unless noted, the rule behind the calls is not given here.

Legend:
[1] = target: T1, Scaffold protein ILK (Homo sapiens) (UniProt Q13418); assay: Inhibition of ILK in human PC3 cells assessed as decrease in MLC phosphorylation by Western blot analysis; assay type: cell-based; details: PC-3
T1 sequence (whole entry): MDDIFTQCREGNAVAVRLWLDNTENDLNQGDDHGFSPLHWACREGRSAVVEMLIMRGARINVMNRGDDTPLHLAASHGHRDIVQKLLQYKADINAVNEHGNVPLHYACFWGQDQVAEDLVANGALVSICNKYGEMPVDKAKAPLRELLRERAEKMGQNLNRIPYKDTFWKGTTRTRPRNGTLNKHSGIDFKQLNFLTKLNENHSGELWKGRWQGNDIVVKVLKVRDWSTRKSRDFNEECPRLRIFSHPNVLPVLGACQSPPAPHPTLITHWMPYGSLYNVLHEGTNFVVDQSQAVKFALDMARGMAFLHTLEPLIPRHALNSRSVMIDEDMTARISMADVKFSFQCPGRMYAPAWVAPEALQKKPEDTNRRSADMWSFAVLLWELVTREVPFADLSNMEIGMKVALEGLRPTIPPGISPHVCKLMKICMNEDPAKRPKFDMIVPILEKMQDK
In short: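 PC-3 and MDA-MB-231 cells exposed 24 h in 5% FBS medium across a concentration series. Phospho-GSK3β (Ser9) and phospho-MLC (Thr18/Ser19) detected by immunoblot: SDS lysis, primary 1:1000 at 4°C for 2 h, HRP secondary, ECL. Representative of three experiments.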

[2] = target: T1, Scaffold protein ILK (Homo sapiens); assay: Inhibition of ILK in human PC3 cells expressing constitutively active ILK assessed as decrease in phosphorylated p38 concentration by Western blot analysis; assay type: cell-based; details: PC-3
In short: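 Stable PC-3 clones expressing GFP-CA-ILK (G418 250 μg/mL selection, GFP sorting) treated 24 h in 5% FBS medium. Phospho-ERK1/2 and phospho-p38 detected by immunoblot with ECL. Representative of three experiments.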

[3] = target: Hepatocyte growth factor receptor (Homo sapiens) (UniProt P08581); assay: Inhibition of Met at 5 uM assessed as remaining activity
In short: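 Panel of 20 recombinant kinases, profiled by a commercial vendor.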

PC-3 [4] = assay: Reduction in YB-1 mRNA expression in human PC3 cells after 24 hrs by RT-PCR analysis; assay type: functional, cell-based
In short: (§1)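 PC-3, PC-3/CA-ILK, SKBR3 and SKBR3/CA-ILK cells treated 24 h in 5% FBS medium; total RNA from 1 × 10^6 cells by Trizol, 1 μg reverse-transcribed, then PCR with gene-specific primers and β-actin reference.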

[5] = target: T2, 3-phosphoinositide-dependent protein kinase 1 (Homo sapiens) (UniProt O15530); assay: Inhibition of PDK2 in human PC3 cells assessed as Akt Thr-308 dephosphorylation by Western blot analysis; assay type: functional, cell-based; details: PC-3
T2 sequence (whole entry): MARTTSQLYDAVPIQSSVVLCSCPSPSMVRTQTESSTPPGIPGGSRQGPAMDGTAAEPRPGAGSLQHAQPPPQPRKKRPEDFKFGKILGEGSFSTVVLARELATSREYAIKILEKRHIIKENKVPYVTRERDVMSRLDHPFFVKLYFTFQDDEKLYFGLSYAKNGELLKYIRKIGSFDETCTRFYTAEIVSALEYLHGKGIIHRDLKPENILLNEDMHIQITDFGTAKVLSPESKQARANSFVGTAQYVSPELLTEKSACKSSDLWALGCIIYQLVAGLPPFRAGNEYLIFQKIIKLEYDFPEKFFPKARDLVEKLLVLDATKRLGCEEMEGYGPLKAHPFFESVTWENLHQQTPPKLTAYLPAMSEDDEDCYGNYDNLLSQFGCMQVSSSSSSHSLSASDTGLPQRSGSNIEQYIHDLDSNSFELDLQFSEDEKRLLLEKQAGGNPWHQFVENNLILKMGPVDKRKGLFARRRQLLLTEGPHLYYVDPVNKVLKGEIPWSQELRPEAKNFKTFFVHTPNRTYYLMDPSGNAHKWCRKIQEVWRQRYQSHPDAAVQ
In short: (§2)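 Cells exposed 24 h in 5% FBS medium, final DMSO 0.1%; lysed in 1% SDS/10 mM EDTA/50 mM Tris pH 8.1, equal protein on SDS-PAGE, nitrocellulose, primary antibody 1:1000 at 4°C for 2 h, HRP secondary 1:5000, ECL detection; blots representative of three independent experiments.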

[6] = target: Ribosomal protein S6 kinase beta-1 (Homo sapiens) (UniProt P23443); assay: Inhibition of p70S6K in human PC3 cells assessed as decrease in phosphorylated p70S6K by Western blot analysis; assay type: cell-based; details: PC-3
In short: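 PC-3 cells (parental, or stable GFP-CA-ILK clones selected with G418 250 μg/mL and GFP sorting) exposed 24 h in 5% FBS medium; SDS lysis, immunoblot at 1:1000 primary, ECL; representative of three experiments.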

[7] = target: Proto-oncogene tyrosine-protein kinase ROS (Homo sapiens) (UniProt P08922); assay: Inhibition of Ros at 5 uM assessed as remaining activity
[8] = target: Rapamycin-insensitive companion of mTOR (Homo sapiens) (UniProt Q6R327); assay: Inhibition of mTORC2 in human MDA-MB-231 cells assessed as SGK1 phosphorylation by Western blot analysis; assay type: cell-based; in short: as §2
Mus musculus = assay: Decrease in phosphorylation of EGFR in human PC3 cells xenografted nude mouse tumor lysate at 25 mg/kg, po administered for 35 days by Western blot analysis; assay type: functional, organism-based; parameters: dose 25 mg/kg; details: Neoplasm, PC-3
In short: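 Male NCr athymic nude mice, 5–7 weeks, with s.c. PC-3 xenografts (0.5 × 10^6 cells in 50% Matrigel), dosed by oral gavage once daily for 35 days. Vehicle 0.5% methylcellulose, 0.1% Tween 80 in water, 10 μL/g. Tumors snap-frozen at sacrifice; three tumors per group immunoblotted.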

[9] = target: T1, Scaffold protein ILK (Homo sapiens); assay: Inhibition of ILK in human PC3 cells assessed as decrease in phosphorylated p38 concentration by Western blot analysis; assay type: cell-based; details: PC-3
In short: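 PC-3 cells exposed to graded concentrations for 24 h in 5% FBS medium. Immunoblotting for phospho-Tyr397-FAK, ERK1/2, p38 and JNK. Lysis in 1% SDS buffer, primary antibody 1:1000 at 4°C for 2 h, ECL. Three independent experiments.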

PC-3 [10] = assay: Reduction in YB-1 mRNA expression in human PC3 cells expressing constitutively active ILK after 24 hrs by RT-PCR analysis; assay type: functional, cell-based; in short: as §1
SK-BR-3 [11] = assay: Reduction in EGFR concentration in human SKBR3 cells expressing constitutively active ILK after 24 hrs by Western blot analysis; assay type: functional, cell-based
In short: (§3)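 PC-3 versus stable PC-3/CA-ILK, or SKBR3 versus transient SKBR3/CA-ILK (electroporation, used 48 h after), treated 24 h in 5% FBS medium; immunoblotting with ECL; representative of three experiments.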

SK-BR-3 [12] = assay: Reduction in YB-1 concentration in human SKBR3 cells after 24 hrs by Western blot analysis; assay type: functional, cell-based; in short: as §3
PC-3 [13] = assay: Induction of apoptosis in human PC3 cells assessed as PARP cleavage by Western blot analysis; assay type: functional, cell-based
In short: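 PC-3 cells treated 24 h in 5% FBS medium. Lysed in 1% SDS/10 mM EDTA/50 mM Tris pH 8.1, equal protein on SDS-PAGE, primary antibody 1:1000 at 4°C for 2 h, HRP secondary, ECL detection. Read-outs PARP cleavage and LC3-II conversion; blots representative of three experiments.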

Ribosomal protein S6 kinase beta-1 (Homo sapiens), sequence (P23443 whole entry, looked up): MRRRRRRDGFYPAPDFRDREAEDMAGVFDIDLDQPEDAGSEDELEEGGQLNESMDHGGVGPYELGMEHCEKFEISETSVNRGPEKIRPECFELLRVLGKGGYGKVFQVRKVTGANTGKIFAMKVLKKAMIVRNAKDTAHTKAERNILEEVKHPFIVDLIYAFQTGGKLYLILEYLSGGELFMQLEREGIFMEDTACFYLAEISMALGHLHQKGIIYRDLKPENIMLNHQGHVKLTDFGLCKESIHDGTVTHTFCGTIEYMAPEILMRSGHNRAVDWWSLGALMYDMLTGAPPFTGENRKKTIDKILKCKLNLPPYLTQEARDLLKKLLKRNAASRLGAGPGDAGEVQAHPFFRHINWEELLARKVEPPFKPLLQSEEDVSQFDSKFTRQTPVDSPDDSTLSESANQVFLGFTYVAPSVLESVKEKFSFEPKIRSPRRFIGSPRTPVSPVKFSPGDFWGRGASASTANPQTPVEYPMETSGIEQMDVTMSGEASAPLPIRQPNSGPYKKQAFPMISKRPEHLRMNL
Proto-oncogene tyrosine-protein kinase ROS (Homo sapiens), sequence (P08922 whole entry): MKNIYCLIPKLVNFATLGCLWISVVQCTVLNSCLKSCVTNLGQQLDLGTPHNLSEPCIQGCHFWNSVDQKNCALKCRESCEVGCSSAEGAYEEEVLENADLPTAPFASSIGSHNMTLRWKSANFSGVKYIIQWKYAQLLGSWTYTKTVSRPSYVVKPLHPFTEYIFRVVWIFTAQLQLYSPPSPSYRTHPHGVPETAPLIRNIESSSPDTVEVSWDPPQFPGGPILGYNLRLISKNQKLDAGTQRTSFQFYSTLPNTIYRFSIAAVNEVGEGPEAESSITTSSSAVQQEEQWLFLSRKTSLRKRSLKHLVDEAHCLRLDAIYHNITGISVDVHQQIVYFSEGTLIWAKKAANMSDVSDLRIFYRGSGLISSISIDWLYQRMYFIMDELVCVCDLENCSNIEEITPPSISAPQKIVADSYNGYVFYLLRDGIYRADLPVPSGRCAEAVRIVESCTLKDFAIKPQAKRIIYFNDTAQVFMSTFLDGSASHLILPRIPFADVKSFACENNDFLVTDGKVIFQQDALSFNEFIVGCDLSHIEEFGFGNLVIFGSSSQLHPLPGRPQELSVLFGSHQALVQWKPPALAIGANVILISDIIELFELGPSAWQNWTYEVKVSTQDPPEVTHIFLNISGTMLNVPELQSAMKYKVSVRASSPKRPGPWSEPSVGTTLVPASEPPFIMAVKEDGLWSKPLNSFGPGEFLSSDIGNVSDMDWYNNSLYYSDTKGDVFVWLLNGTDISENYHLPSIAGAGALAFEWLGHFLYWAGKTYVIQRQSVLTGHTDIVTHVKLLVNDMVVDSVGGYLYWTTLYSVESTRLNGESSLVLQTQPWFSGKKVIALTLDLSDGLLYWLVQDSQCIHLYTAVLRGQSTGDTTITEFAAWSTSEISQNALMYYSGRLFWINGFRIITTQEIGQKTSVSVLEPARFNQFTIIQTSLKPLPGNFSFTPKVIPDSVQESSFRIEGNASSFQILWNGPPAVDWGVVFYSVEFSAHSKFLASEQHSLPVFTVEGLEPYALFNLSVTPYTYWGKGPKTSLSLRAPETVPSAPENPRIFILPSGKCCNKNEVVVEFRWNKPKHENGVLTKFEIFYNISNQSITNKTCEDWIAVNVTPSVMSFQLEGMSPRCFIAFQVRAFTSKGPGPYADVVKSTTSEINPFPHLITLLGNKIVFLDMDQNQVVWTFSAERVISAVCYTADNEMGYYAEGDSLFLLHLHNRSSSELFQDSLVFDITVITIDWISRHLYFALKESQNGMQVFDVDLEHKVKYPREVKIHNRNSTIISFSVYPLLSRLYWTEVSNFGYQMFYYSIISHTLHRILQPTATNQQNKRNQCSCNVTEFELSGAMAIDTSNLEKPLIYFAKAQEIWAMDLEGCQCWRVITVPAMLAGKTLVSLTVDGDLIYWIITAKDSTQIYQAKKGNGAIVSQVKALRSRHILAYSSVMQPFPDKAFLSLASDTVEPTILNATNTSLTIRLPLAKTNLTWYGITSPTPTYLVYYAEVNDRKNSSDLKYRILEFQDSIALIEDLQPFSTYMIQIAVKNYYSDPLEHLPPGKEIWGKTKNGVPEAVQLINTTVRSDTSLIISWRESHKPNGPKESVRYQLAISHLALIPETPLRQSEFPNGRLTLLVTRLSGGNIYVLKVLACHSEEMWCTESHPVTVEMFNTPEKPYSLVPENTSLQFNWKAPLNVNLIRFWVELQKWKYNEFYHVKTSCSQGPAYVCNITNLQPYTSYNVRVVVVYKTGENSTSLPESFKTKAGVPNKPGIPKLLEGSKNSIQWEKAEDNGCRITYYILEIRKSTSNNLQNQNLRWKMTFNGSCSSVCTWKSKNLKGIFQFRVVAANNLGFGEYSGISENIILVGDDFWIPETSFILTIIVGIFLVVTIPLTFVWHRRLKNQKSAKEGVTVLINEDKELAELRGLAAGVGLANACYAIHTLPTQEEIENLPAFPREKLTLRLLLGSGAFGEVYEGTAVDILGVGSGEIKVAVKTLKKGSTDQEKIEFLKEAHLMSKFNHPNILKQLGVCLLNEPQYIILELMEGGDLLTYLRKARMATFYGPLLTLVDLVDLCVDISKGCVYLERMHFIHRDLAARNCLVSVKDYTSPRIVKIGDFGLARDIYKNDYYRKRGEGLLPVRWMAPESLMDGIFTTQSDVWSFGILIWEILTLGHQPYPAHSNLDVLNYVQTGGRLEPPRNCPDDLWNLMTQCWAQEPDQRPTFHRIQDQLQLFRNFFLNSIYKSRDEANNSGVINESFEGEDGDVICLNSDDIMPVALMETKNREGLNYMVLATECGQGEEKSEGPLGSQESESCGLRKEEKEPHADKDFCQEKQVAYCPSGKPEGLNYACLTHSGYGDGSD
Hepatocyte growth factor receptor (Homo sapiens), sequence (P08581 whole entry): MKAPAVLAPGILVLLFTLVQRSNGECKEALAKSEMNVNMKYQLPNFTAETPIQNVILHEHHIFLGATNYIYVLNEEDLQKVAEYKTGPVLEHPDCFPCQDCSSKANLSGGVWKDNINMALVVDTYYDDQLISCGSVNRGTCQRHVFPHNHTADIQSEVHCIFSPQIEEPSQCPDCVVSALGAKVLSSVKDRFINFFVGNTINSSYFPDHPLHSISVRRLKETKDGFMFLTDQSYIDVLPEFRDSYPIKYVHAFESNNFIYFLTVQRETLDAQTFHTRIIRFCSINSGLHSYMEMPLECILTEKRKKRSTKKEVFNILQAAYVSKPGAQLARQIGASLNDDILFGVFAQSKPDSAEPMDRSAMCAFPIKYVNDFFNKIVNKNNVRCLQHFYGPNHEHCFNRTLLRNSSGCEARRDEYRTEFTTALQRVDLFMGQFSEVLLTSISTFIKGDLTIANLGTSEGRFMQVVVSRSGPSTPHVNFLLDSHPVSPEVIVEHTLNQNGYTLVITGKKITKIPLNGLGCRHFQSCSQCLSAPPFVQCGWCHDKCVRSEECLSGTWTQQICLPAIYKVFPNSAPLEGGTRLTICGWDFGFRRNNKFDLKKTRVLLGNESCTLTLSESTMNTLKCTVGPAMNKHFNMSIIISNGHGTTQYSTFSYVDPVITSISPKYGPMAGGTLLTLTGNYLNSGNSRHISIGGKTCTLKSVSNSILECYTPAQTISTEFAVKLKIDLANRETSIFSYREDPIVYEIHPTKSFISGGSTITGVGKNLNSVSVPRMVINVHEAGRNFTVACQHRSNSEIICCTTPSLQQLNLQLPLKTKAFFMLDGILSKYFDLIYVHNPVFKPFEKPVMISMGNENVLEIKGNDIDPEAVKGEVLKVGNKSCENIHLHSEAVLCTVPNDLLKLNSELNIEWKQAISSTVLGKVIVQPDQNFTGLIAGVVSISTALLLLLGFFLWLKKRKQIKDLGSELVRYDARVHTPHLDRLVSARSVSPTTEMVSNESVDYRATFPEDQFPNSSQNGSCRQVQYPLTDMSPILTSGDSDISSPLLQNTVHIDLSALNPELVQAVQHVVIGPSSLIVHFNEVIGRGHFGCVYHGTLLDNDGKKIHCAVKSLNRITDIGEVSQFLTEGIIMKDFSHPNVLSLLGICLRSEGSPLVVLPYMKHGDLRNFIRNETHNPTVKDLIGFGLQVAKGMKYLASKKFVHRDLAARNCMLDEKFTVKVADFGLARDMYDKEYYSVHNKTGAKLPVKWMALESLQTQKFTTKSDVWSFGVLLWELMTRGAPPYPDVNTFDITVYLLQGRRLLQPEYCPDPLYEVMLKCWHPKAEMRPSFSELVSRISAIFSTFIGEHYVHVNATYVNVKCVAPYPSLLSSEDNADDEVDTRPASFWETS

CNC(=O)CCc1cc(-c2ccc(-c3ccc(C(F)(F)F)cc3)cc2)n(-c2ccc(N3CCNCC3)cc2)n1
inhibition [1]: Active
inhibition [2]: inactive
Activity [3]: 110%
Activity (PC-3 [4]): Dose-dependent effect
inhibition [5]: inactive
inhibition [6]: inactive
Activity [7]: 103%
inhibition [8]: inactive
Activity (Mus musculus): Active
inhibition [9]: Dose-dependent effect
Activity (PC-3 [10]): inactive
Activity (SK-BR-3 [11]): inactive
Activity (SK-BR-3 [12]): Dose-dependent effect
Activity (PC-3 [13]): Dose-dependent effect
